ARNT TACC3 PPI: disruptors of ARNT/TACC3 protein interaction, primary screen, biochemical, AlphaScreen, single concentration; Transforming acidic coiled-coil-containing protein 3 (Homo sapiens), Q9Y6A5; AlphaScreen His-ARNT PAS-B/GST-TACC3 binding, luminescence; TACC3 fragment carries E629A point mutation; inhibition, % at 9.99 µM; 390,000 tested, 0.66% active;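 active = mean inhibition of replicates at least 50% and at least half of replicates each reaching 50%; inconclusive = half or more replicates reach 50% but mean below 50%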
XiGFP reactiv: activators of inactive X chromosome reactivation, primary screen, imaging, XiGFP fibroblasts, GFP high-content imaging, set 2; XiGFP mouse fibroblasts, % GFP-positive cells imaging, 3 d; cells co-treated with 5-aza-dC sensitizer; scaled so ellipticine positive control = 100%; activation, % at 7.58 µM; 360,000 tested, 0.055% active;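 active = mean normalized replicate activation at least 10% and every replicate at or above 10%; inconclusive = only one of the two criteria met; inactive = mean below 10% and not all replicates reach 10%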
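material = 68-5-11 XiGFP fibroblast line | medium = DMEM plus 5-aza-dC sensitizer | schedule = 3 days compound exposure | benchmarks = positive control ellipticine, 6 µM final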
SIRT5 block: SIRT5 desuccinylase inhibitors, primary screen, biochemical, fluorescence imaging, single point, set 5. Purified SirT5, succinyl-peptide AMC, trypsin-coupled fluorescence. inhibition, % at 15 µM. 330,000 tested, 1.1% active; in the data active = inhibition above about 15%; inconclusive = no clear call, values can overlap the other calls
Target sequence (Q9NXA8 whole entry, looked up): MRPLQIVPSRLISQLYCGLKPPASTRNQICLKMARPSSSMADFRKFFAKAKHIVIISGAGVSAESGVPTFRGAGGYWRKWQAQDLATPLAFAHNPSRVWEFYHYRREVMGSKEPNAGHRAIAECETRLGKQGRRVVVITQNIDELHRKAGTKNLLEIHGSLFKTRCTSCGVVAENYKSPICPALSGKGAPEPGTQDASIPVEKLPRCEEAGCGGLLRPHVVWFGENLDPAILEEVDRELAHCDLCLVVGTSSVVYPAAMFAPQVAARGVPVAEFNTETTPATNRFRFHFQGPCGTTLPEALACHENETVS
FN deposit inh: inhibitors of fibronectin matrix deposition, primary screen, AH1F cells, Alexa488-fibronectin fluorescence, plate reader; AH1F fibroblasts, overnight; inhibition, % at 12.6 µM; 350,000 tested, 0.086% active; AID 743247, 2014;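 active = mean inhibition across replicates of 30% or more, regardless of how many single replicates reach that level; inconclusive = mean under 30% yet at least half of replicates reach 30%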
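Material – AH1F fibroblast monolayer, labelled fibronectin deposition · Reagent – labelled fibronectin 24 nM · Timing – 1 h adhesion, overnight exposure · Measured by – fluorescence at 485 nm excitation, 525 nm emission · Read-out – inhibition of fibronectin deposition signal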
DENV2 CPE: inhibitors of DENV2 cytopathic effect, primary screen, cell-based, plate reader, single concentration; AID 651640, 2012; 350,000 tested, 1.7% active; CPE inhibition, % at 9.99 µM; DENV2-infected cells, cytopathic effect rescue; in the data active = CPE inhibition above about 20%, passing the limit was not always enough; inconclusive = no clear call, values can overlap the other calls; tested in BHK-21 cells
FGF22 binding: binders of human FGF22 protein, primary screen, FGF22 synaptogenesis inhibitor project, biophysical, thermal shift, single point; Fibroblast growth factor 22 (Homo sapiens), Q9HCT0; recombinant FGF22 thermal shift, SYPRO orange fluorescence; percent of sucrose octasulfate shift, DMSO zero; activity (Tm shift, normalised), % at 9.99 µM; 340,000 tested, 1.5% active;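 active = mean Tm shift, scaled 0 neutral to 100 positive control, at about 1.3% or above, every replicate too, limit read from the data; inconclusive = no clear call, values can overlap the other calls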
Target sequence (Q9HCT0 whole entry, looked up): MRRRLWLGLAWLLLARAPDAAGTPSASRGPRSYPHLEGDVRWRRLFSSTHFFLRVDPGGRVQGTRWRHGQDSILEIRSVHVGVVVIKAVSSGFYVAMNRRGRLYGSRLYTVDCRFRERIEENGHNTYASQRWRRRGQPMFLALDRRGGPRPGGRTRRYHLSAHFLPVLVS
Large screens that a line does not name were inactive. Hits are enriched below; roughly 3.8% of the tested compounds scored in any of these assays.

Cc1ccc(S(=O)(=O)N2CCC(=O)N([C@H](COCc3cccc(Cl)c3)Cc3ccccc3)CC2)cc1	SIRT5 block 40 (no result: ARNT TACC3 PPI)
CN(C)c1cccc(C(=O)N/C=C/n2cnc3cc(C(F)(F)F)ccc32)c1	FGF22 binding 43
C[C@@H]1CCCCO[C@@H](CN(C)S(=O)(=O)c2ccccc2)[C@@H](C)CN([C@@H](C)CO)C(=O)c2cc(NS(=O)(=O)c3ccc(Cl)cc3)ccc2O1	DENV2 CPE inconclusive
C[C@H]1CCCCO[C@H](CN(C)C(=O)CCCN(C)C)[C@@H](C)CN([C@@H](C)CO)C(=O)c2cc(NS(=O)(=O)c3cccs3)ccc2O1	DENV2 CPE 23 (no result: ARNT TACC3 PPI, FN deposit inh, FGF22 binding)
COc1ccc(NC(=O)N(C)C[C@H]2Oc3ccc(NC(=O)Cn4cnnn4)cc3CC(=O)N([C@@H](C)CO)C[C@@H]2C)cc1	DENV2 CPE 56 (no result: FN deposit inh)
C[C@H]1CN([C@@H](C)CO)C(=O)c2cccc(NS(=O)(=O)c3cccs3)c2O[C@@H]1CN(C)C(=O)Nc1cccc2ccccc12	DENV2 CPE inconclusive
COc1ccc(-c2sc3ccc(OC)cc3c2C#Cc2cncn2C)cc1	none
NC(=O)CC[C@H](NC(=O)[C@H](Cc1ccccc1)n1c(=O)[nH]c2ccccc2c1=O)C(=O)N1CCC[C@H]1C(=O)O	DENV2 CPE 66 (no result: XiGFP reactiv, FN deposit inh)
CC(C)CCOc1ccc(C(=O)N2CCCC2C(=O)O)cc1 (stereo not given)	SIRT5 block 17
CC(=O)NS(=O)(=O)c1ccc(NC(=S)NC(=O)Cc2ccccc2)cc1	FGF22 binding 43.1
CCCCN(C)Cc1c(C)[nH]c2ccc(C)cc2c1=O	none (no result: XiGFP reactiv, SIRT5 block, DENV2 CPE, FGF22 binding)
O=C(Cc1c(Cl)cccc1Cl)Nc1cccnc1	FGF22 binding 43
CO[C@H]1CN(C)C(=O)c2cccc(C#N)c2OC[C@@H]2O[C@H](CC[C@H]2OC)CCN(C)C(=O)[C@@H]1C	none
C[C@@H]1CN([C@H](C)CO)S(=O)(=O)c2ccc(-c3cccnc3)cc2O[C@@H]1CN(C)CC1CCOCC1	none (no result: FN deposit inh)
CN(Cc1nc(-c2cnccn2)no1)Cc1cccc2ccccc12	none
O=C(C[C@@H]1CC[C@H]2[C@@H](COC[C@@H](O)CN2C(=O)c2ccccc2)O1)Nc1nccs1	none
O=C(NCC[C@@H]1CC[C@@H](NS(=O)(=O)c2ccc(Cl)cc2)[C@@H](CO)O1)Nc1ccc(F)cc1	DENV2 CPE 33 (no result: ARNT TACC3 PPI, FGF22 binding)
Cc1ccc(N=c2c([N+](=O)[O-])nn(-c3ccc4c(c3)OCCO4)n2O)cc1F	FGF22 binding 43
CC(C)NC(=O)N1CC2(C1)[C@@H](c1ccccc1)[C@@H](CO)N2C(=O)C1CCC1	none (no result: ARNT TACC3 PPI, SIRT5 block, DENV2 CPE, FGF22 binding)
COc1ccc(N2CCN(CC(O)COc3ccc(F)cc3)CC2)cc1 (stereo not given)	DENV2 CPE 52
Cc1ccnc(NC(=O)c2cccc([N+](=O)[O-])c2C)c1	FGF22 binding 43.2
CCCN(C)C[C@H]1Oc2cc(-c3ccccc3C)ccc2S(=O)(=O)N([C@H](C)CO)C[C@H]1C	none
CC1=NN(c2cccc(F)c2)C(=O)/C1=C/c1ccc(N(C)C)cc1	none
C[C@@H]1CN([C@@H](C)CO)S(=O)(=O)c2ccc(C#Cc3ccc(F)cc3)cc2O[C@@H]1CN(C)C(=O)c1ccccn1	none
C[C@H](CO)N1C[C@H](C)[C@H](CN(C)C(=O)CN(C)C)Oc2ncc(C#Cc3ccccc3)cc2C1=O	DENV2 CPE 51
CC(=NNC(=S)N1CC2CCC(CC2)C1)c1cnccn1	ARNT TACC3 PPI 51
CCOC(=O)Cc1csc(NC(=O)CCSc2ccccc2)n1	FGF22 binding 2.5
O=[N+]([O-])c1ccc(Sc2nnnn2-c2ccccc2)c(Cl)c1	none (no result: XiGFP reactiv, SIRT5 block, DENV2 CPE, FGF22 binding)
O=C(C[C@H]1C=C[C@@H](NC(=O)C2CCOCC2)[C@@H](CO)O1)Nc1nccs1	none (no result: ARNT TACC3 PPI, FN deposit inh, FGF22 binding)
C[C@@H]1CCCCO[C@H](CN(C)Cc2ccc(Cl)c(Cl)c2)[C@@H](C)CN([C@H](C)CO)C(=O)c2cc(NS(=O)(=O)c3ccccc3)ccc2O1	DENV2 CPE 32 (no result: FN deposit inh)
O=C(NCC[C@H]1CC[C@H](NC(=O)C2CCCC2)[C@@H](CO)O1)c1ccc(F)cc1	DENV2 CPE 29 (no result: FN deposit inh)
COCC(=O)N(C)C[C@H]1Oc2ncc(C#Cc3ccc(OC)cc3)cc2C(=O)N([C@@H](C)CO)C[C@H]1C	none (no result: FN deposit inh)
Cc1c(C(=O)N2CCCCC2)oc2ccccc12	FGF22 binding 43 (no result: SIRT5 block)
C=CCn1c(C)nnc1SCC(=O)NC1CC1	DENV2 CPE 93.5
Cc1c(C(=O)N/N=C/c2ccccn2)nnn1-c1nonc1N	ARNT TACC3 PPI 42.9
COc1ccc2c3c(n(C)c2c1)[C@@H](CO)N(S(C)(=O)=O)CC31CN(C(=O)c2ccccn2)C1	DENV2 CPE 34 (no result: ARNT TACC3 PPI, FN deposit inh)
C[C@@H]1CCCCO[C@H](CN(C)C)[C@H](C)CN([C@H](C)CO)C(=O)c2cc(NS(=O)(=O)c3cn(C)cn3)ccc2O1	none
C[C@H](CO)N1C[C@H](C)[C@@H](CN(C)C(=O)C2CCCCC2)Oc2ncc(C#CC3CC3)cc2C1=O	none (no result: ARNT TACC3 PPI, SIRT5 block, FN deposit inh, DENV2 CPE, FGF22 binding)
C[C@@H]1CN([C@H](C)CO)C(=O)Cc2cc(NC(=O)Nc3ccccc3)ccc2O[C@@H]1CN(C)C(=O)Nc1ccc(C(F)(F)F)cc1	none (no result: SIRT5 block, FN deposit inh)
C[C@@H]1CN([C@H](C)CO)C(=O)c2cc(NC(=O)Nc3ccc(C(F)(F)F)cc3)ccc2O[C@@H]1CN(C)C(=O)Nc1ccc2c(c1)OCO2	SIRT5 block 15.1 (no result: FN deposit inh)
COc1cccc(S(=O)(=O)Nc2ccc3c(c2)C(=O)N(C)C[C@@H](OC)[C@@H](C)CN(C(=O)Cc2cccnc2)[C@H](C)CO3)c1	DENV2 CPE 52 (no result: SIRT5 block, FN deposit inh)
O=C1C(c2ccccc2)CN1Cc1ccccc1 (stereo not given)	none (no result: ARNT TACC3 PPI)
COc1ccc(S(=O)(=O)Nc2ccc3c(c2)C(=O)N([C@H](C)CO)C[C@@H](C)[C@@H](CN(C)Cc2ccncc2)O3)cc1	none
CC(C)C#Cc1cnc2c(c1)C(=O)N([C@@H](C)CO)C[C@@H](C)[C@@H](CN(C)Cc1ccccc1F)O2	none
Cc1ccc(S(=O)(=O)Nc2ccc3c(c2)C(=O)N([C@@H](C)CO)C[C@H](C)[C@H](CN(C)C(=O)Cc2ccccc2)OCCCC[C@@H](C)O3)cc1	none (no result: FGF22 binding)
COc1ccc(/C=N\NC(=O)c2ccc(Cn3cc(Br)c([N+](=O)[O-])n3)o2)c(OC)c1C	FGF22 binding 44 (no result: ARNT TACC3 PPI)

Screens: PubChem, Broad Institute
